The source of these data is ChEMBL document CHEMBL3608301, “Phenolic Compounds from Atriplex littoralis and Their Radiation-Mitigating Activity” (J Nat Prod, 2015).

Molecules are shown by their SMILES.

In series [1] the test system is PBL. Kind of series: Radioprotective activity in 2-Gy gamma irradiated human PBL assessed as binucleated cells with micronuclei at 4.7 uM treated for 2 to 19 hrs followed by compound washout measured after 72 hrs by cytochalasin-B-blocked micronucleus assay (reference value: 15.5 +/- 0.6%). The class given is functional.
In series [2] the test system is PBL. Kind of series: Radioprotective activity in 2-Gy gamma irradiated human PBL assessed as frequency of micronuclei at 4.7 uM treated for 2 to 19 hrs followed by compound washout measured after 72 hrs by cytochalasin-B-blocked micronucleus assay relative to control. The class given is functional.
In series [3] the test system is PBL. Kind of series: Toxicity in 2-Gy gamma irradiated human PBL assessed as cytokinesis-block proliferation index at 4.7 uM treated for 2 to 19 hrs followed by compound washout measured after 72 hrs (reference value: 1.6 +/- 0.1). The class given is cell-based.
Series [4] deals with PBL. Nature of the series: Radioprotective activity in 2-Gy gamma irradiated human PBL assessed as incidence of micronuclei in 1000 binucleated cells at 4.7 uM treated for 2 to 19 hrs followed by compound washout measured after 72 hrs by cytochalasin-B-blocked micronucleus assay (reference value: 183 +/- 9.6). The class given is functional.
Series [5] deals with PBL. Nature of the series: Radioprotective activity in 2-Gy gamma irradiated human PBL assessed as incidence of micronuclei in binucleated cells at 4.7 uM treated for 2 to 19 hrs followed by compound washout measured after 72 hrs by cytochalasin-B-blocked micronucleus assay (reference value: 1.2 +/- 0.03). The class given is functional.
The subject of series [6] is PBL. Nature of the series: Radioprotective activity in 2-Gy gamma irradiated human PBL assessed as frequency of micronuclei at 3 uM treated for 2 to 19 hrs followed by compound washout measured after 72 hrs by cytochalasin-B-blocked micronucleus assay relative to control. The series is classed as functional. In short, it runs like this: (§1)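 Venous blood from five healthy male volunteers was γ-irradiated at 2 Gy (0.45 Gy/min) at room temperature and cultured. Compounds (0.8−7.4 μM final) were added 2 to 19 h after irradiation, at 37 °C. Cultures were then rinsed and moved to fresh RPMI 1640 for 72 h. Cytokinesis-block micronucleus assay: ≥1000 binucleated cells scored per sample (Countryman–Heddle criteria). Controls were non-treated irradiated cultures; one-way ANOVA with Tukey test.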

Series [7] deals with PBL. Nature of the series: Toxicity in 2-Gy gamma irradiated human PBL assessed as cytokinesis-block proliferation index at 3 uM treated for 2 to 19 hrs followed by compound washout measured after 72 hrs (reference value: 1.6 +/- 0.1). The class given is cell-based.
In series [8] the test system is PBL. Nature of the series: Radioprotective activity in 2-Gy gamma irradiated human PBL assessed as incidence of micronuclei in 1000 binucleated cells at 3 uM treated for 2 to 19 hrs followed by compound washout measured after 72 hrs by cytochalasin-B-blocked micronucleus assay (reference value: 183 +/- 9.6). The class given is functional. In short, it runs like this:
as §1

Series [9] has as its system PBL. Nature of the series: Radioprotective activity in 2-Gy gamma irradiated human PBL assessed as incidence of micronuclei in binucleated cells at 3 uM treated for 2 to 19 hrs followed by compound washout measured after 72 hrs by cytochalasin-B-blocked micronucleus assay (reference value: 1.2 +/- 0.03). The class given is functional. In short, it runs like this: as §1

For series [10], the system named is PBL. Nature of the series: Radioprotective activity in 2-Gy gamma irradiated human PBL assessed as binucleated cells with micronuclei at 3 uM treated for 2 to 19 hrs followed by compound washout measured after 72 hrs by cytochalasin-B-blocked micronucleus assay (reference value: 15.5 +/- 0.6%). The class given is functional. In outline: as §1
Series [11] deals with PBL. Nature of the series: Toxicity in 2-Gy gamma irradiated human PBL assessed as cytokinesis-block proliferation index at 3.1 uM treated for 2 to 19 hrs followed by compound washout measured after 72 hrs (reference value: 1.6 +/- 0.1). The class given is cell-based.
The subject of series [12] is PBL. Kind of series: Radioprotective activity in 2-Gy gamma irradiated human PBL assessed as frequency of micronuclei at 1.5 uM treated for 2 to 19 hrs followed by compound washout measured after 72 hrs by cytochalasin-B-blocked micronucleus assay relative to control. The class given is functional. In outline: as §1
For series [13], the system named is PBL. Nature of the series: Radioprotective activity in 2-Gy gamma irradiated human PBL assessed as binucleated cells with micronuclei at 3.1 uM treated for 2 to 19 hrs followed by compound washout measured after 72 hrs by cytochalasin-B-blocked micronucleus assay (reference value: 15.5 +/- 0.6%). The class given is functional. In outline: as §1
Series [14] deals with PBL. Nature of the series: Radioprotective activity in 2-Gy gamma irradiated human PBL assessed as binucleated cells with micronuclei at 1.5 uM treated for 2 to 19 hrs followed by compound washout measured after 72 hrs by cytochalasin-B-blocked micronucleus assay (reference value: 15.5 +/- 0.6%). The series is classed as functional. In short, it runs like this: as §1
The test system of series [15] is PBL. Nature of the series: Radioprotective activity in 2-Gy gamma irradiated human PBL assessed as incidence of micronuclei in binucleated cells at 1.5 uM treated for 2 to 19 hrs followed by compound washout measured after 72 hrs by cytochalasin-B-blocked micronucleus assay (reference value: 1.2 +/- 0.03). The class given is functional. In outline: as §1
Series [16] has as its system PBL. Kind of series: Toxicity in 2-Gy gamma irradiated human PBL assessed as cytokinesis-block proliferation index at 1.5 uM treated for 2 to 19 hrs followed by compound washout measured after 72 hrs (reference value: 1.6 +/- 0.1). The class given is cell-based.
For series [17], the system named is PBL. Kind of series: Radioprotective activity in 2-Gy gamma irradiated human PBL assessed as frequency of micronuclei at 0.8 uM treated for 2 to 19 hrs followed by compound washout measured after 72 hrs by cytochalasin-B-blocked micronucleus assay relative to control. The series is classed as functional. In short, it runs like this:
as §1

For series [18], the system named is PBL. Nature of the series: Radioprotective activity in 2-Gy gamma irradiated human PBL assessed as incidence of micronuclei in binucleated cells at 3.1 uM treated for 2 to 19 hrs followed by compound washout measured after 72 hrs by cytochalasin-B-blocked micronucleus assay (reference value: 1.2 +/- 0.03). The series is classed as functional. In outline:
as §1

In series [19] the test system is PBL. Nature of the series: Radioprotective activity in 2-Gy gamma irradiated human PBL assessed as incidence of micronuclei in 1000 binucleated cells at 0.8 uM treated for 2 to 19 hrs followed by compound washout measured after 72 hrs by cytochalasin-B-blocked micronucleus assay (reference value: 183 +/- 9.6). The series is classed as functional. In outline: as §1

In series [20] the test system is PBL. Kind of series: Toxicity in 2-Gy gamma irradiated human PBL assessed as cytokinesis-block proliferation index at 0.8 uM treated for 2 to 19 hrs followed by compound washout measured after 72 hrs (reference value: 1.6 +/- 0.1). The class given is cell-based.
Series [21] concerns PBL. Nature of the series: Radioprotective activity in 2-Gy gamma irradiated human PBL assessed as frequency of micronuclei at 3.1 uM treated for 2 to 19 hrs followed by compound washout measured after 72 hrs by cytochalasin-B-blocked micronucleus assay relative to control. The series is classed as functional. In short, it runs like this: as §1
Series [22] has as its system PBL. Kind of series: Radioprotective activity in 2-Gy gamma irradiated human PBL assessed as incidence of micronuclei in 1000 binucleated cells at 1.5 uM treated for 2 to 19 hrs followed by compound washout measured after 72 hrs by cytochalasin-B-blocked micronucleus assay (reference value: 183 +/- 9.6). The class given is functional. In short, it runs like this: as §1

In series [23] the test system is PBL. Nature of the series: Radioprotective activity in 2-Gy gamma irradiated human PBL assessed as incidence of micronuclei in binucleated cells at 0.8 uM treated for 2 to 19 hrs followed by compound washout measured after 72 hrs by cytochalasin-B-blocked micronucleus assay (reference value: 1.2 +/- 0.03). The class given is functional. In outline:
as §1

Series [24] concerns PBL. Kind of series: Radioprotective activity in 2-Gy gamma irradiated human PBL assessed as incidence of micronuclei in 1000 binucleated cells at 3.1 uM treated for 2 to 19 hrs followed by compound washout measured after 72 hrs by cytochalasin-B-blocked micronucleus assay (reference value: 183 +/- 9.6). The series is classed as functional. In outline:
as §1

Series [25] has as its system PBL. Kind of series: Radioprotective activity in 2-Gy gamma irradiated human PBL assessed as binucleated cells with micronuclei at 0.8 uM treated for 2 to 19 hrs followed by compound washout measured after 72 hrs by cytochalasin-B-blocked micronucleus assay (reference value: 15.5 +/- 0.6%). The series is classed as functional. In short, it runs like this:
as §1

With `NCCCNCCSP(=O)(O)O` [AMIFOSTINE], the Activity turned out to be 13.9% in the series with PBL [1]; 90.7% in the series on PBL [2]; 1.6 with PBL [3]; 166 in the series with PBL [4]; 1.2 in the series with PBL [5].
For the compound `CO[C@@]12[C@H](COC(N)=O)C3=C(C(=O)C(C)=C(N)C3=O)N1C[C@@H]1N[C@@H]12` [MITOMYCIN], the Activity was found to be 123.5% in the series with PBL [6]; 1.6 in the series with PBL [7]; 226.1 in the series with PBL [8]; 1.3 in the series on PBL [9]; 17.9% in the series with PBL [10].
Consider `COc1cc(-c2oc3cc4c(c(O)c3c(=O)c2O[C@@H]2O[C@H](CO)[C@@H](O)[C@H](O)[C@H]2O[C@@H]2O[C@@H](C)[C@H](O)[C@@H](O)[C@H]2O)OCO4)ccc1O`, for which the Activity in the series with PBL [11] was determined as 1.8; in the series on PBL [12], 93.4%; in the series on PBL [13], 14.3%; with PBL [14], 14.1%; in the series on PBL [15] it was 1.2; in the series with PBL [16] it was 1.7. In addition, the Activity in the series with PBL [17] stood at 94%; in the series with PBL [18], 1.2; with PBL [19], 172; in the series on PBL [20], 1.7; with PBL [21] it was 95.8%; in the series with PBL [22], 170.9. Further, the Activity was 1.2 in the series on PBL [23], 175.3 in the series with PBL [24] and 14.4% with PBL [25].
In the case of `C[C@@H]1O[C@@H](O[C@H]2[C@H](Oc3c(-c4ccc(O)c(O)c4)oc4cc5c(c(O)c4c3=O)OCO5)O[C@H](CO)[C@@H](O)[C@@H]2O)[C@H](O)[C@H](O)[C@H]1O`, the Activity with PBL [11] came to 1.7; in the series with PBL [12] it was 97.7%; in the series on PBL [13], 15.3%; with PBL [14] it was 14.1%; in the series with PBL [15] it was 1.3; in the series on PBL [16], 1.7. For the same compound, the Activity is listed as 98.9% in the series with PBL [17]; 1.2 in the series on PBL [18]; 181 in the series on PBL [19]; 1.7 in the series on PBL [20]; 102.2% in the series with PBL [21]; 178.8 in the series with PBL [22]. The values for the Activity in the series on PBL [23], with PBL [24] and in the series with PBL [25] were 1.2, 187 and 15.1%, respectively.
`COc1cc(-c2oc3cc4c(c(O)c3c(=O)c2O[C@@H]2O[C@H](CO[C@@H]3O[C@@H](C)[C@H](O)[C@@H](O)[C@H]3O)[C@@H](O)[C@H](O)[C@H]2O)OCO4)ccc1O`: the Activity with PBL [11] came out at 1.6; in the series with PBL [12] it was 71.7%; with PBL [13] it was 11.7%; in the series on PBL [14], 10.8%; with PBL [15] it was 1.2; with PBL [16], 1.6. The Activity with PBL [17] was determined as 69.2%; in the series with PBL [18], 1.2; in the series on PBL [19], 126.6; with PBL [20], 1.6; in the series with PBL [21] it was 77.3%; in the series on PBL [22], 131.3. Moreover, the Activity in the series with PBL [23] came out at 1.2; in the series on PBL [24], 141.4; in the series on PBL [25], 11.2%.
